Test results published in article PMC5901702 (Journal of biomolecular screening, 2012).

Legend:
rat IDE [1] = target: T1, rat IDE (Rattus norvegicus, UniProt P35559); format: biochemical; conditions: 100 µM compound; a-factor–based substrate 50 µM; 0.1 M KPi pH 7.6; relative to DMSO-treated control = 100%
T1 sequence (P35559 1-1019): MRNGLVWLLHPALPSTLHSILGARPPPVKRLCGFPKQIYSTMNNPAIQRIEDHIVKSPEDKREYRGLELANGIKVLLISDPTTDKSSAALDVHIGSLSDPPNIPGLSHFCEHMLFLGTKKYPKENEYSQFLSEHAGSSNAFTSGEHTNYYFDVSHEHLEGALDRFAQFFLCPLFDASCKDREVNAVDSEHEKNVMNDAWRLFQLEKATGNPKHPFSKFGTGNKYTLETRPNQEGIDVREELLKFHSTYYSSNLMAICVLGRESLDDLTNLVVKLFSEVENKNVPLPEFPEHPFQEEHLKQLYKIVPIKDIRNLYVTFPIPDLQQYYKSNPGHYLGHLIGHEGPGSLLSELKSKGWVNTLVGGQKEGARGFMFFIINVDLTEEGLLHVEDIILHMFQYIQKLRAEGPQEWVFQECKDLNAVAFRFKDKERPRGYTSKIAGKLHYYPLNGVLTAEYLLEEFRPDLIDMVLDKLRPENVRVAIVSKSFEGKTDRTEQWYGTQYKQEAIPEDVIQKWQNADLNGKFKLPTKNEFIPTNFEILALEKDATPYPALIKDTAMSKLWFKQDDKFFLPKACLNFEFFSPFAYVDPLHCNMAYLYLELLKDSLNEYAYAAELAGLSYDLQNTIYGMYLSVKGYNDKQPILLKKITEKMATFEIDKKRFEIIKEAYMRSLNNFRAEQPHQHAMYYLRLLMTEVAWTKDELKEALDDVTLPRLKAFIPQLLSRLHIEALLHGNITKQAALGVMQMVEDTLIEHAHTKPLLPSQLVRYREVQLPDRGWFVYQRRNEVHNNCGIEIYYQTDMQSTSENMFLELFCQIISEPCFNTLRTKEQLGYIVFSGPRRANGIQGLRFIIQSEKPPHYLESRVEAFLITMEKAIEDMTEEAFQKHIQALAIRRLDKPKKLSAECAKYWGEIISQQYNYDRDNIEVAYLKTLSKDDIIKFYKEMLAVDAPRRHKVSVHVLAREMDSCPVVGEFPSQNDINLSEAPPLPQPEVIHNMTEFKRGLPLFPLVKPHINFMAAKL
In short: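 Then mixed 1:1 with substrate. Fluorescence was followed for 60 min, and rates were taken from the 15–30 min window. Activity was normalized by the trypsin/pronase approach.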

bovine trypsin = target: T2, bovine trypsin (Bos taurus, UniProt P00760); experiment: Target specificity: trypsin activity with a-factor–based peptide; format: biochemical; conditions: 100 µM compound; relative to DMSO control = 100%
T2 sequence (P00760 24-246): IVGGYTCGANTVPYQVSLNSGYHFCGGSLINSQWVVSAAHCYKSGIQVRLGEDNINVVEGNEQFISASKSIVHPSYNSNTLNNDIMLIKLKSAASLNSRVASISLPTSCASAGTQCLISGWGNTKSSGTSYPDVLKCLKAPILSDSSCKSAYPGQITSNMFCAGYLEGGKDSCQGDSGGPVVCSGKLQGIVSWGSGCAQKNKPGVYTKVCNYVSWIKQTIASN
In short: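 Single-dose specificity assay with a-factor–based fluorogenic peptide (50 µM) in 0.1 M KPi pH 7.6. Ste23p was used at 10 µg/mL and 30 °C; trypsin and pronase E at 0.5 µg/mL each under the 37 °C HTS conditions. Enzymes were preincubated 10 min with 100 µM compound. Triplicate rates were normalized by trypsin/pronase full digestion and given relative to DMSO control (100%).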

yeast Rce1p = target: T3, yeast Rce1p (Saccharomyces cerevisiae, UniProt Q03530); experiment: Target specificity: Rce1p activity; format: biochemical; conditions: 100 µM compound; relative to DMSO control = 100%
T3 sequence (Q03530 1-315): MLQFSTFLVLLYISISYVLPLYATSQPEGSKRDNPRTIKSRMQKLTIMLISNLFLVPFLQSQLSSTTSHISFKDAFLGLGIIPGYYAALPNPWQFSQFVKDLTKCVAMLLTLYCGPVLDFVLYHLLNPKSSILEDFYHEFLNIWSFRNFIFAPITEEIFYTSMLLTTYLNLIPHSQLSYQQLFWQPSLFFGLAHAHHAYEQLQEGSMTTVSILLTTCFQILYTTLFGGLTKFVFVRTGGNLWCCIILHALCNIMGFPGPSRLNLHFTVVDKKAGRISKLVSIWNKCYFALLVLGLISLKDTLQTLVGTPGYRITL
In short: (§1)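 Yeast-derived microsomes (250 µg/mL) enriched for Rce1p or Ste24p were preincubated 10 min with 100 µM compound. They were assayed with an internally quenched fluorogenic farnesylated K-Ras C-terminus–based peptide, read at 320/420 nm ex/em. Rates were in triplicate, normalized by trypsin/pronase complete digestion, and expressed relative to DMSO control (100%).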

yeast Ste24p = target: T4, yeast Ste24p (Saccharomyces cerevisiae, UniProt P47154); experiment: Target specificity: Ste24p activity; format: biochemical; conditions: 100 µM compound; relative to DMSO control = 100%
T4 sequence (P47154 1-453): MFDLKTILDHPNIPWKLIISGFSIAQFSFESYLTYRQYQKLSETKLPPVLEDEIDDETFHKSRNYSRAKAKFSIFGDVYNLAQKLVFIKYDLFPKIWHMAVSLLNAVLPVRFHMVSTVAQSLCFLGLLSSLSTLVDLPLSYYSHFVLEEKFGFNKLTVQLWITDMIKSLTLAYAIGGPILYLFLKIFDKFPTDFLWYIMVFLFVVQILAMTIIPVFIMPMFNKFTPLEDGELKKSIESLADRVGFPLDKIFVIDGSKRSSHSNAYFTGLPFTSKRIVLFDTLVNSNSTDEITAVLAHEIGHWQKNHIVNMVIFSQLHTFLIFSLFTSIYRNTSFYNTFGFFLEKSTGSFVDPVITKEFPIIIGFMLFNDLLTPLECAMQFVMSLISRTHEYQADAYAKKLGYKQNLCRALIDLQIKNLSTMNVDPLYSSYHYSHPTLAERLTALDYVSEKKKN
In short: as §1

rat IDE [2] = target: T1, rat IDE; experiment: Insulin competition with a-factor–based substrate on rat IDE; format: biochemical; conditions: 100 µM compound; […] (IC50) insulin; 0.1 M KPi
rat IDE [3] = target: T1, rat IDE; experiment: Native PAGE mobility shift of rat IDE; format: binding; conditions: 100 µM compound; 60 min at 37 °C
In short: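 Rat IDE was preincubated 60 min at 37 °C with compound (100 µM) or ATP (3 mM). It was mixed 1:1 with 2× native sample buffer (0.6 M Tris-HCl pH 6.8, 20% glycerol, bromophenol blue), run on 10% native PAGE at 4 °C and silver-stained.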

| Compound | % Activity IDE (rat IDE [1]) | % Activity Trypsin (bovine trypsin) | % Activity Rce1p (yeast Rce1p) | % Activity Ste24p (yeast Ste24p) | ability to stimulate IDE activity in presence of insulin (rat IDE [2]) | native PAGE mobility shift of IDE (rat IDE [3]) |
| --- | --- | --- | --- | --- | --- | --- |
| O=S(=O)(O)CCCc1cccc2ccccc12 [Compound 1] | 195.4 ± 12.2% | 94.2 ± 0.3% | 89.7 ± 3.8% | 97.2 ± 12.7% | retained their ability to stimulate IDE activity | – |
| Cn1ncc2c(NCCc3ccccc3)nc(Cl)nc21 [Compound 2] | 170.3 ± 16.0% | 115.1 ± 3.9% | 83.2 ± 3.4% | 93.0 ± 6.8% | – | – |
| O=S(=O)(O)c1cc(O)c2c(O)c(N=Nc3cccc4ccccc34)c(S(=O)(=O)O)cc2c1 [Compound 3] | 356.0 ± 16.0% | 99.3 ± 2.2% | – | – | retained their ability to stimulate IDE activity | did not reveal a mobility shift |
| Nc1nc(SCc2ccccc2Cl)cc(C(=O)O)n1 [Compound 5] | 263.5 ± 1.0% | 94.3 ± 5.4% | 101.2 ± 11.0% | 131.4 ± 18.8% | retained their ability to stimulate IDE activity | – |
| O=C(CCN1CC2CCC(CC2)C1)c1cccs1 [Compound 6] | 230.7 ± 13.5% | 111.5 ± 2.8% | 90.1 ± 1.0% | 98.6 ± 9.9% | – | noticeable shift |
| O=C(O)c1ccc(Oc2nc3ccccc3s2)cc1 [Compound 7] | 186.6 ± 7.4% | 111.0 ± 1.2% | 89.6 ± 2.4% | 92.8 ± 13.1% | retained their ability to stimulate IDE activity | – |
| O=[N+]([O-])/C=C/c1cc2ccccc2[nH]1 [Compound 8] | 195.0 ± 14.0% | 101.8 ± 1.8% | – | 89.2 ± 10.7% | – | noticeable shift |
